Activity calls are given as the source filed them. The rule behind the calls is not given here.
Assays:
[1] = Permeability of the compound at pH 6.5 after 2 hrs by PAMPA; format: ADME; details: read-out: permeability
Outline: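 PAMPA in a filter-plate sandwich. Sample was 50 µM final, in buffer with 10% DMSO, filtered before use. Donor was pH 6.5 and acceptor pH 7.4. Plates incubated 2 h at 25 °C in humid air. Donor and acceptor contents quantified by UV spectrum (270–400 nm) against reference standards. n = 2.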

Trypsin = Trypsin (Homo sapiens, UniProt P07477+P07478+P35030); experiment: Inhibition of purified trypsin (unknown origin) using chromogenic substrate S-2222 by spectrophotometry; format: protein assay
Outline: (§1)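 Chromogenic amidolysis started by adding enzyme, with A405 monitored continuously at 37 °C. Thrombin was 0.20 U/mL final with S-2238. Trypsin was 1.0 U/mL final with S-2222. Hydrolysis rate recorded as mOD/min.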

Plasma [2] = experiment: Drug metabolism in cynomolgus monkey plasma assessed as formation of glucuronide metabolite at 10 mg/kg, po as single bolus dose measured after 1 to 24 hrs post dose; format: ADME, organism-based, Macaca fascicularis; parameters: dose 10 mg/kg, route oral; details: in vivo
Outline: (§2)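 Male cynomolgus monkeys (4.0–4.5 kg, n = 3), fasted, given 10 mg/kg orally as a suspension in 0.5% methylcellulose. Blood sampled at 1, 2, 4, 6, 8, 12 and 24 h and spun to plasma. Samples underwent solid-phase extraction, were dried, reconstituted in mobile phase and measured by LC–MS/MS for parent and glucuronide, with an internal standard. Dose and concentrations expressed as free form. LOQ 10 ng/mL.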

Coagulation factor X = Coagulation factor X (Homo sapiens, UniProt P00742); experiment: Inhibition of purified factor 10a (unknown origin) using chromogenic substrate S-2222 by spectrophotometry
Coagulation factor X, sequence (P00742 41-179 limits assumed): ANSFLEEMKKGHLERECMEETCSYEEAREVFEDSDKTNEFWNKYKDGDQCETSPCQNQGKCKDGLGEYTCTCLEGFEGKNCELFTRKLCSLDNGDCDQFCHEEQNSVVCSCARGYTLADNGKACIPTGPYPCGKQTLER
Coagulation factor X, sequence (P00742 235-488 limits assumed): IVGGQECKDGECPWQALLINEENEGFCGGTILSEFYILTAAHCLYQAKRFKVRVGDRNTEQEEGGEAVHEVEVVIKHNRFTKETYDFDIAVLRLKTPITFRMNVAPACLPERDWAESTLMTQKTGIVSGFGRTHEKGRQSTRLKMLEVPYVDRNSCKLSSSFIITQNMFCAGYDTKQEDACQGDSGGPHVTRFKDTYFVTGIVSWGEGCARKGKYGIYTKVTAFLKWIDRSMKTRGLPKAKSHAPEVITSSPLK
Outline: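 Chromogenic assay with S-2222 substrate in 0.05 M Tris-HCl pH 8.4 or 0.15 M NaCl. Reaction started by adding enzyme, and A405 read continuously at 37 °C. IC50 taken from a plot of logit residual activity against log inhibitor concentration. Mean of three separate determinations.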

Prothrombin = Prothrombin (Homo sapiens, UniProt P00734); experiment: Inhibition of purified thrombin (unknown origin) using chromogenic substrate S-2238 by spectrophotometry; outline: as §1
Cynomolgus monkey [3] = experiment: Ex vivo anticoagulant activity in cynomolgus monkey plasma at 1 mg/kg, po as single bolus dose measured after 5 mins post dose; format: functional, organism-based; parameters: dose 1 mg/kg; details: Macaca fascicularis
Plasma [4] = experiment: Anticoagulant activity in cynomolgus monkey plasma assessed as concentration required to double prothrombin time by coagulometry; format: functional, Macaca fascicularis
Outline: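 Citrated cynomolgus monkey blood spun at 3000 rpm for 10 min to give platelet-poor plasma, stored at −40 °C. Prothrombin time measured by coagulometer at 37 °C with thromboplastin, compared against a distilled water control. CT2 (concentration doubling clotting time) estimated from each individual concentration–response curve. Mean of three separate determinations.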

[5] = Lipophilicity, logD of the compound; format: physicochemical; details: octanol/water
Cynomolgus monkey [6] = experiment: Ex vivo anticoagulant activity in cynomolgus monkey plasma at 1 to 10 mg/kg, po as single bolus dose measured after 5 mins post dose; format: functional, organism-based; details: Macaca fascicularis
Cynomolgus monkey [7] = experiment: Ex vivo anticoagulant activity in cynomolgus monkey plasma at 1 mg/kg, iv as single bolus dose measured after 5 mins post dose; format: functional, organism-based; parameters: dose 1 mg/kg; details: Macaca fascicularis
Outline: (§3)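 Cynomolgus monkeys (n = 3) received a single intravenous bolus. Citrated blood was taken 5 min later and platelet-poor plasma prepared by centrifugation. PT expressed relative to normal cynomolgus monkey plasma, as mean + SD.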

Plasma [8] = experiment: Drug level in cynomolgus monkey plasma treated with 4'-Bromo-2'-[(5-chloro-2-pyridyl)carbamoyl]-6'-hydroxyl-1-isopropylpiperidine-4-carboxanilide hydrochloride at 10 mg/kg, po as single bolus dose measured after 1 to 24 hrs post dose; format: ADME, organism-based, Macaca fascicularis; parameters: dose 10 mg/kg, route oral; details: in vivo; outline: as §2
Cynomolgus monkey [9] = experiment: Ex vivo anticoagulant activity in cynomolgus monkey plasma at 0.1 mg/kg, iv as single bolus dose measured after 5 mins post dose; format: functional, organism-based; parameters: dose 0.1 mg/kg; details: Macaca fascicularis; outline: as §3

Row | SMILES | Papp at 2 h [1] [×10⁻⁶ cm/s] | IC50 (Trypsin) [nM] | Drug metabolism (Plasma [2]) | IC50 (Coagulation factor X) [nM] | IC50 (Prothrombin) [nM] | logD [5] | Drug metabolism (Plasma [8]) | Activity (Cynomolgus monkey [3]) | 2PT (Plasma [4]) [µM] | Activity (Cynomolgus monkey [6]) | Activity (Cynomolgus monkey [7]) | Activity (Cynomolgus monkey [9])
1 | CC(C)N1CCC(C(=O)Nc2c(O)cc(Cl)cc2C(=O)Nc2ccc(Cl)cn2)CC1 |  |  |  | 8.2 |  |  |  |  |  |  |  | 
2 | CC(C)N1CCC(C(=O)Nc2c(O[C@@H]3O[C@H](C(=O)O)[C@@H](O)[C@H](O)[C@H]3O)cc(Cl)cc2C(=O)Nc2ccc(Cl)cn2)CC1 |  |  |  | 15 |  |  |  |  |  |  |  | 

Now those with a lower IC50 (Coagulation factor X), led by results:

Row | Papp at 2 h [1] [×10⁻⁶ cm/s] | IC50 (Trypsin) [nM] | Drug metabolism (Plasma [2]) | IC50 (Coagulation factor X) [nM] | IC50 (Prothrombin) [nM] | logD [5] | Drug metabolism (Plasma [8]) | SMILES | Activity (Cynomolgus monkey [3]) | 2PT (Plasma [4]) [µM] | Activity (Cynomolgus monkey [6]) | Activity (Cynomolgus monkey [7]) | Activity (Cynomolgus monkey [9])
3 | > 30 | > 100000 | metabolite_detected | 4 | > 100000 |  |  | CC(C)N1CCC(C(=O)Nc2c(O)cc(Br)cc2C(=O)Nc2ccc(Cl)cn2)CC1 | Active | 0.31 |  |  | 
4 | > 30 |  |  | 5.8 |  | 1.8 |  | CC(C)N1CCC(C(=O)Nc2ccc(Cl)cc2C(=O)Nc2ccc(Cl)cn2)CC1 |  | 0.22 | Active | Active | 
5 |  | > 100000 |  | 4.9 | > 100000 | -1.1 | metabolite_detected | CC(C)N1CCC(C(=O)Nc2c(O[C@@H]3O[C@H](C(=O)O)[C@@H](O)[C@H](O)[C@H]3O)cc(Br)cc2C(=O)Nc2ccc(Cl)cn2)CC1 |  | 0.28 |  |  | Active

Source: ChEMBL document CHEMBL3352753, “Novel strategy to boost oral anticoagulant activity of blood coagulation enzyme inhibitors based on biotransformation into hydrophilic conjugates” (Bioorg Med Chem, 2014)
